Reference: ChEMBL document CHEMBL1158495, “Quinolone carboxylic acids as a novel monoketo acid class of human immunodeficiency virus type 1 integrase inhibitors” (J Med Chem, 2009)

target: Human immunodeficiency virus type 1 integrase (Human immunodeficiency virus 1, UniProt Q7ZJM1); assay: Inhibition of HIV1 integrase strand transfer activity; settings: not given
Sequence (Q7ZJM1 whole entry): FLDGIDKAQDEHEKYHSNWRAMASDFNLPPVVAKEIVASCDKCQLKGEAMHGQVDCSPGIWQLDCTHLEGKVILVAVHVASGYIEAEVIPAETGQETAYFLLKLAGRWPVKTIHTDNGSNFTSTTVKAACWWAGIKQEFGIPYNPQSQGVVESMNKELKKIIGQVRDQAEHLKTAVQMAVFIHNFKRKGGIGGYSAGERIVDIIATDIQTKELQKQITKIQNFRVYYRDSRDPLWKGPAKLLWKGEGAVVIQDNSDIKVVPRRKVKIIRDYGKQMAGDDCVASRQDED

Structure (SMILES)	IC50
CCC[C@@H](CO)n1cc(C(=O)O)c(=O)c2cc(Cc3cccc(Cl)c3F)ccc21	8.2 nM
Cn1cc(C(=O)C(=O)O)c(=O)c2cc(Cc3ccccc3)ccc21	> 100000 nM
O=C(O)c1c[nH]c2ccc(Cc3c(Cl)cccc3Cl)cc2c1=O	370 nM
O=C(O)c1c[nH]c2ccc(Cc3cc(Cl)ccc3Cl)cc2c1=O	250 nM
CC[C@@H](CO)n1cc(C(=O)O)c(=O)c2cc(Cc3cccc(Cl)c3F)ccc21	9 nM
O=C(O)Cn1cc(C(=O)O)c(=O)c2cc(Cc3cccc(Cl)c3Cl)ccc21	32 nM
O=C(O)c1cn(CCO)c2ccc(Cc3cccc(Cl)c3Cl)cc2c1=O	21 nM
O=C(O)c1c[nH]c2ccc(Cc3ccccc3F)cc2c1=O	500 nM
O=C(O)c1c[nH]c2ccc(Cc3ccccc3Cl)cc2c1=O	410 nM
CCCn1cc(C(=O)O)c(=O)c2cc(Cc3cccc(Cl)c3Cl)ccc21	55 nM
CC(C)(C)[C@@H](CO)n1cc(C(=O)O)c(=O)c2cc(Cc3cccc(Cl)c3F)ccc21	6 nM
C[C@@H](CO)n1cc(C(=O)O)c(=O)c2cc(Cc3cccc(Cl)c3F)ccc21	14.8 nM
NC(=O)CCn1cc(C(=O)O)c(=O)c2cc(Cc3cccc(Cl)c3Cl)ccc21	116 nM
O=C(O)c1cn(CCCO)c2ccc(Cc3cccc(Cl)c3Cl)cc2c1=O	77 nM
N#Cc1cc2c(cc1Cc1cccc(Cl)c1Cl)c(=O)c(C(=O)O)cn2CCO	50 nM
COc1cc2c(cc1Cc1cccc(Cl)c1F)c(=O)c(C(=O)O)cn2[C@H](CO)C1CCCCC1	6.7 nM
Cn1cc(C(=O)O)c(=O)c2cc(Cc3cccc(Cl)c3Cl)ccc21	83 nM
COc1ccccc1Cc1ccc2[nH]cc(C(=O)O)c(=O)c2c1	1170 nM
O=C(O)c1cn(CCO)c2cc(Cl)c(Cc3cccc(Cl)c3Cl)cc2c1=O	43 nM
O=C(O)c1c[nH]c2ccc(Cc3cccc(Cl)c3Cl)cc2c1=O	70 nM

system: Human immunodeficiency virus 1; assay: Antiviral activity against HIV1 3B infected in human MT4 cells assessed as inhibition of viral replication after 5 days by MTT assay; type: functional, organism-based; settings: Human immunodeficiency virus 1, 3B, MT4, 120 h
In short: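 MT-4 human T lymphoid cells at 1 × 10^5 cells/mL in RPMI 1640 with 10% FBS, penicillin and streptomycin; infected with strain IIIb at multiplicity 0.01, compounds added, 37 °C for 5 days. Viability read by MTT (7.5 mg/mL solution), formazan dissolved in acidic isopropanol with 4% Triton-X, absorbance at 595 nm.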

Structure (SMILES)	EC50
CC(C)[C@@H](CO)n1cc(C(=O)O)c(=O)c2cc(Cc3cccc(Cl)c3F)ccc21	7.5 nM
O=C(O)c1cn(CCO)c2ccc(Cc3cccc(Cl)c3F)cc2c1=O	80 nM
O=C(O)c1cnc2ccc(Cc3ccccc3)cc2c1O	> 30000 nM
CCC[C@@H](CO)n1cc(C(=O)O)c(=O)c2cc(Cc3cccc(Cl)c3F)ccc21	9.8 nM
Cn1cc(C(=O)C(=O)O)c(=O)c2cc(Cc3ccccc3)ccc21	> 30000 nM
O=C(O)c1c[nH]c2ccc(Cc3c(Cl)cccc3Cl)cc2c1=O	> 6000 nM
COc1cc2c(cc1Cc1cccc(Cl)c1F)c(=O)c(C(=O)O)cn2CCO	20 nM
O=C(O)c1c[nH]c2ccc(Cc3cc(Cl)ccc3Cl)cc2c1=O	> 6000 nM
CC[C@@H](CO)n1cc(C(=O)O)c(=O)c2cc(Cc3cccc(Cl)c3F)ccc21	17.1 nM
O=C(O)Cn1cc(C(=O)O)c(=O)c2cc(Cc3cccc(Cl)c3Cl)ccc21	13600 nM
O=C(O)c1cn(CCO)c2ccc(Cc3cccc(Cl)c3Cl)cc2c1=O	100 nM
O=C(O)c1c[nH]c2ccc(Cc3ccccc3F)cc2c1=O	15900 nM
O=C(O)c1c[nH]c2ccc(Cc3ccccc3Cl)cc2c1=O	> 6000 nM
CCCn1cc(C(=O)O)c(=O)c2cc(Cc3cccc(Cl)c3Cl)ccc21	640 nM
O=C(O)/C(O)=C/C(=O)c1cccc(Cc2ccccc2)c1	440 nM
CC(C)(C)[C@@H](CO)n1cc(C(=O)O)c(=O)c2cc(Cc3cccc(Cl)c3F)ccc21	1.3 nM
COc1cc2c(cc1Cc1cccc(Cl)c1F)c(=O)c(C(=O)O)cn2[C@@H](CO)C(C)C	109 nM
C[C@@H](CO)n1cc(C(=O)O)c(=O)c2cc(Cc3cccc(Cl)c3F)ccc21	27.7 nM
NC(=O)CCn1cc(C(=O)O)c(=O)c2cc(Cc3cccc(Cl)c3Cl)ccc21	2040 nM
O=C(O)c1cn(CCCO)c2ccc(Cc3cccc(Cl)c3Cl)cc2c1=O	470 nM
N#Cc1cc2c(cc1Cc1cccc(Cl)c1Cl)c(=O)c(C(=O)O)cn2CCO	2000 nM
COc1cc2c(cc1Cc1cccc(Cl)c1F)c(=O)c(C(=O)O)cn2[C@H](CO)C1CCCCC1	2.8 nM
Cn1cc(C(=O)O)c(=O)c2cc(Cc3cccc(Cl)c3Cl)ccc21	450 nM
COc1ccccc1Cc1ccc2[nH]cc(C(=O)O)c(=O)c2c1	> 6000 nM
O=C(O)c1cn(CCO)c2cc(Cl)c(Cc3cccc(Cl)c3Cl)cc2c1=O	510 nM
O=C(O)c1c[nH]c2ccc(Cc3cccc(Cl)c3Cl)cc2c1=O	3400 nM

system: not listed separately; assay: Cytotoxicity against human MT4 cells after 5 days by MTT assay; type: cell-based; settings: not given
In short: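 Uninfected MT-4 cells at 1 × 10^5 cells/mL in RPMI 1640 with 10% FBS, penicillin and streptomycin, exposed to compounds at 37 °C for 5 days. Viability by MTT (7.5 mg/mL solution); formazan taken up in acidic isopropanol containing 4% Triton-X, read at 595 nm.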

Structure (SMILES)	CC50 at 120 h
CC(C)[C@@H](CO)n1cc(C(=O)O)c(=O)c2cc(Cc3cccc(Cl)c3F)ccc21	14000 nM
O=C(O)c1cn(CCO)c2ccc(Cc3cccc(Cl)c3F)cc2c1=O	> 6000 nM
O=C(O)c1cnc2ccc(Cc3ccccc3)cc2c1O	> 30000 nM
CCC[C@@H](CO)n1cc(C(=O)O)c(=O)c2cc(Cc3cccc(Cl)c3F)ccc21	12500 nM
Cn1cc(C(=O)C(=O)O)c(=O)c2cc(Cc3ccccc3)ccc21	> 30000 nM
O=C(O)c1c[nH]c2ccc(Cc3c(Cl)cccc3Cl)cc2c1=O	14900 nM
COc1cc2c(cc1Cc1cccc(Cl)c1F)c(=O)c(C(=O)O)cn2CCO	5300 nM
O=C(O)c1c[nH]c2ccc(Cc3cc(Cl)ccc3Cl)cc2c1=O	13200 nM
CC[C@@H](CO)n1cc(C(=O)O)c(=O)c2cc(Cc3cccc(Cl)c3F)ccc21	13000 nM
O=C(O)Cn1cc(C(=O)O)c(=O)c2cc(Cc3cccc(Cl)c3Cl)ccc21	> 30000 nM
O=C(O)c1cn(CCO)c2ccc(Cc3cccc(Cl)c3Cl)cc2c1=O	> 6000 nM
O=C(O)c1c[nH]c2ccc(Cc3ccccc3F)cc2c1=O	> 30000 nM
O=C(O)c1c[nH]c2ccc(Cc3ccccc3Cl)cc2c1=O	> 6000 nM
CCCn1cc(C(=O)O)c(=O)c2cc(Cc3cccc(Cl)c3Cl)ccc21	15600 nM
O=C(O)/C(O)=C/C(=O)c1cccc(Cc2ccccc2)c1	> 30000 nM
CC(C)(C)[C@@H](CO)n1cc(C(=O)O)c(=O)c2cc(Cc3cccc(Cl)c3F)ccc21	14400 nM
COc1cc2c(cc1Cc1cccc(Cl)c1F)c(=O)c(C(=O)O)cn2[C@@H](CO)C(C)C	4200 nM
C[C@@H](CO)n1cc(C(=O)O)c(=O)c2cc(Cc3cccc(Cl)c3F)ccc21	13700 nM
NC(=O)CCn1cc(C(=O)O)c(=O)c2cc(Cc3cccc(Cl)c3Cl)ccc21	15100 nM
O=C(O)c1cn(CCCO)c2ccc(Cc3cccc(Cl)c3Cl)cc2c1=O	15100 nM
N#Cc1cc2c(cc1Cc1cccc(Cl)c1Cl)c(=O)c(C(=O)O)cn2CCO	13900 nM
COc1cc2c(cc1Cc1cccc(Cl)c1F)c(=O)c(C(=O)O)cn2[C@H](CO)C1CCCCC1	3000 nM
Cn1cc(C(=O)O)c(=O)c2cc(Cc3cccc(Cl)c3Cl)ccc21	14400 nM
COc1ccccc1Cc1ccc2[nH]cc(C(=O)O)c(=O)c2c1	16600 nM
O=C(O)c1cn(CCO)c2cc(Cl)c(Cc3cccc(Cl)c3Cl)cc2c1=O	> 6000 nM
O=C(O)c1c[nH]c2ccc(Cc3cccc(Cl)c3Cl)cc2c1=O	12600 nM
